Measurements as given in PubChem BioAssay.
The other results are listed elsewhere or left out. A number with no mark means an inactive call. Activity calls are given as the source filed them.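 The calls were made as follows, unless noted: active = mean activation across triplicate tests above the threshold derived from the earlier primary screen (cut at about 5.5% in these data); inactive = the rest.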

Legend:
[1] = molecular target: Oxysterols receptor LXR-beta (Homo sapiens) (UniProt P55055); test: nonspecific reporter activation via LXR – cell-based, luminescence, HEK293, H. contortus campaign, counter-screen for hcDAF-12 agonist project, confirmation (AID 743027;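 active = mean percent activation of the reporter above a cutoff set as the average over tested compounds plus their standard deviation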); details: HEK293 Gal4-LXR tk-luc reporter, 24 h, at 6.8 µM, stronger effect = higher value, normalized: DMSO 0%, positive control 100%
Method in brief: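 Assay system: HEK293 Gal4-LXR luciferase reporter cells | Measure: % activation relative to DMSO and positive-control wells | Benchmarks: DMSO-only wells as low, positive-control wells as high | Timing: 24 h compound exposure at 37 °C, 5% CO2 | Detection: Luciferase luminescence read with One-Glo reagent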

[2] = system: Nuclear hormone receptor DAF-12 (Haemonchus contortus); test: hcDAF-12 luciferase reporter activation, retest – cell-based, luminescence, HEK293, lit1-tk-luc, triplicate, confirmation (AID 743032); details: HEK293 hcDAF-12 lit1-tk-luc reporter, at 6.8 µM, stronger effect = higher value, % of Δ7-dafachronic acid response;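 also: 0% = DMSO only wells and 100% = 3 µM Δ7-dafachronic acid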
[3] = system: DAF-12 nuclear receptor (Heterodera glycines), GAL4-LBD fusion; test: hgDAF-12 GAL4 fusion reporter activation, retest – cell-based, luminescence, HEK293, GAL4-LBD fusion, confirmation (AID 743050;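 active = mean activation over triplicate wells above the hit cutoff derived from the earlier primary screen, cut at about 11% in these data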;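 also: 0% = DMSO low control and 100% = 2 mM sodium butyrate high control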); details: HEK293 GAL4-hgDAF12 luciferase reporter, agonist mode; at 6.8 µM; stronger effect = higher value; percent of butyrate response
[4] = molecular target: Oxysterols receptor LXR-beta (Homo sapiens) (UniProt P55055); test: nonspecific reporter activation via LXR – cell-based, luminescence, HEK293, H. glycines campaign, counter-screen for hgDAF-12 agonist project, confirmation (AID 743051;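 active = mean activation of the triplicate above a set limit carried over from the primary screen, none filed active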); details: HEK293 Gal4-LXR luciferase reporter, 24 h; at 6.8 µM; stronger effect = higher value
Method in brief: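 test system = Gal4-LXR luciferase reporter HEK293 cells | times = 3 h cell plating, then 24 h compound exposure at 37 °C | signal = luciferase luminescence | benchmarks = DMSO low control, 0.68% final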

[5] = molecular target: Galanin receptor type 2 (Homo sapiens) (UniProt O43603); test: blockers of human galanin receptor 2 – cell-based, confirmation (AID 866; in the data active = inhibition above about 27%;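 also: cells stimulated with galanin at about its EC80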); details: GALR2-expressing cells, antagonist mode, at 4 µM, stronger effect = higher value
[6] = nonspecific BLA reporter inhibition – CHO NFAT-bla cells, FRET readout, counter-screen for GALR2 antagonist project, confirmation (AID 867;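 active = inhibition above the mean inhibition across tested compounds plus 3 SD, cut at about 27% in these data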;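 also: 0% = 500 nM thapsigargin stimulated wells and 100% = unstimulated BSA only wells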); details: beta-lactamase FRET, thapsigargin-stimulated, at 4.2 µM, stronger effect = higher value

Sequence of Oxysterols receptor LXR-beta (Homo sapiens) (P55055 whole entry, looked up, the tested form may be a part): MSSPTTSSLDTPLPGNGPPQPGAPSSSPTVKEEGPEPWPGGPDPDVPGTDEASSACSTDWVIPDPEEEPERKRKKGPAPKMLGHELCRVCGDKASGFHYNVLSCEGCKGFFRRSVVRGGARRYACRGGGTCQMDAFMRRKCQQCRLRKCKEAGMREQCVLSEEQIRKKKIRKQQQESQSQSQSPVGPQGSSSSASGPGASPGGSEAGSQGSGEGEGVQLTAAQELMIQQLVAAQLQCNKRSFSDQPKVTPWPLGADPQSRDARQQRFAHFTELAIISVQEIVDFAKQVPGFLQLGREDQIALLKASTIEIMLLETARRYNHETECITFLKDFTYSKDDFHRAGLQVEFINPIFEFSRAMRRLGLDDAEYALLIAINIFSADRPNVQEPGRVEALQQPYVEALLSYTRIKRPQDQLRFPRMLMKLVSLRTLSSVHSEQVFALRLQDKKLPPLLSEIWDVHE
Sequence of Galanin receptor type 2 (Homo sapiens) (O43603 whole entry, looked up): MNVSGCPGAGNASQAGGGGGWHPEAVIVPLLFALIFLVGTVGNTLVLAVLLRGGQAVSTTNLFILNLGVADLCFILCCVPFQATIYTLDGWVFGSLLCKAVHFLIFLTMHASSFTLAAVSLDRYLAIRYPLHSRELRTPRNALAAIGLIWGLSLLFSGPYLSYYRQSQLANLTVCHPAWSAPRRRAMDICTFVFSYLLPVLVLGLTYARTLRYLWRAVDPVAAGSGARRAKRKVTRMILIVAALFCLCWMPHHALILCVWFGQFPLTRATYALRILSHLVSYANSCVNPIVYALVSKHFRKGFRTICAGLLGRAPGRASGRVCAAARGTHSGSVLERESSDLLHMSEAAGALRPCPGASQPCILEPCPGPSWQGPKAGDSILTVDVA

Cc1cccc(/C(N)=N/OC(=O)c2ccccc2Cl)c1
activation [1]: 2.08% | activation [2]: 15.3% (active) | activation [3]: 21.4% (active) | activation [4]: 1.18%

Cc1cccc(NC(=O)c2ccc3ccccc3n2)n1
activation [1]: 1.06% | activation [2]: 10.5% (active) | activation [3]: 17% (active) | activation [4]: 0.69%

Cn1c(=NC(=O)C2CC2)sc2cc(F)cc(F)c21
activation [1]: -0.11% | activation [2]: 5.5% | activation [3]: 5.29% | activation [4]: 0.25%

COc1ccc(C2=NN(C(=O)c3ccccc3C(=O)O)C(c3ccccc3O)C2)cc1 (stereo not drawn)
activation [1]: 0.16% | activation [2]: 2.72% | activation [3]: 4.93% | activation [4]: 0.19%

Cn1c(-c2ccco2)nc2cc3ccccc3cc21
inhibition [5]: 32.7% (active) | inhibition [6]: 15.4% | activation [1]: 2.33% | activation [2]: 17.3% (active)

Cc1ccnc(NC(=O)CCNS(=O)(=O)c2ccc(C)c(C)c2)c1
activation [1]: 1.16% | activation [2]: 5.73% (active) | activation [3]: 17.9% (active) | activation [4]: 0.55%

Brc1ccc(-c2noc(-c3ccccc3)n2)o1
activation [1]: 0.77% | activation [2]: 7.78% (active) | activation [3]: 18.7% (active) | activation [4]: 0.75%

c1ccc(Cc2c(-c3ccco3)nc3c4ccccc4ccn23)cc1
activation [1]: 1.44% | activation [2]: 15.8% (active) | activation [3]: 16.6% (active) | activation [4]: 0.76%

NC(=O)c1c(NC(=O)c2ccccc2)sc2c1CCCC2
activation [1]: 1.21% | activation [2]: 13.6% (active)

c1cnc(N2CCN(c3ccc4ccccc4n3)CC2)nc1
activation [1]: 0.85% | activation [2]: 5.39% | activation [3]: 16.9% (active) | activation [4]: 0.78%
